Only some compounds are listed: those with a hit (about 3.7% of all), similar ones and a draw of the others.
MPTP inh: mitochondrial permeability transition pore inhibitors, primary screen, biochemical, isolated mouse mitochondria, absorbance | Ca2+ swelling absorbance, 30 min | inhibition, % at 10 µM | actives 1.4% (n = 360,000);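 active means inhibition of 50% or more, scaled per plate between neutral and stimulator controls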;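 further: 0% = DMSO wells given calcium and 100% = 1 mM EGTA wells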
aDG glyco act: activators of alpha-DG glycosylation, primary screen, uHTS, Pro5-aDG cells, AlphaScreen. alpha-DG glycosylation AlphaScreen (IIH6); 0% Pro5, 100% B10-LARGE cell signal. activation, % at 10 µM. actives 0.22% (n = 360,000). AID 624168, 2012;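 active means activation of at least 8% versus controls, or a plate z-score of at least 8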;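 further: Pro5 are CHO cells carrying HIG-tagged alpha-DG that lacks glycosylation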
proCasp3 act: activators of human procaspase-3 D3A mutant, primary screen, biochemical, absorbance, PC-3 D3A mutant, single concentration; Caspase-3 (Homo sapiens), P42574; recombinant procaspase-3 D3A, Ac-DEVD-pNA absorbance 405 nm; activation, % at 8.5 µM; actives 0.11% (n = 330,000); AID 463141, 2010;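 active means activation above the mean of all tested compounds plus 3 SD, cut at about 21% in these data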;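 further: 0% = DMSO alone and 100% = DMSO wells spiked with extra 5 µM PC-3 D3A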
Target sequence (P42574 whole entry D9A/D28A/D175A): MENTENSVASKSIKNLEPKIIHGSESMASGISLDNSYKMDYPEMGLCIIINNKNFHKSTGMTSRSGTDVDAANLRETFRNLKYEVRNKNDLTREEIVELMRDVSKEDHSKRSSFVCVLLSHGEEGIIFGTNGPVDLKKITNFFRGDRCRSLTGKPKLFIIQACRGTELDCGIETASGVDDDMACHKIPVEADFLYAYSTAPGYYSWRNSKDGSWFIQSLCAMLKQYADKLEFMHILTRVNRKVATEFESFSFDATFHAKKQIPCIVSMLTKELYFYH
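Evaluation: percent activation relative to control range; Material: Procaspase-3 D3A mutant, all three cleavage aspartates alanine; Compound: single dose, 8.5 µM nominal compound, 0.8% DMSO; Replication: one well per compound; Signal: absorbance at 405 nm, 0 and 120 min; Schedule: 1 h preincubation plus 2 h reaction at 25 °C.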
proCasp7 act: procaspase-7 activators, primary screen, counter-screen for procaspase-3 activator project, biochemical, absorbance, HTS, human | Caspase-7 (Homo sapiens), P55210 | recombinant procaspase-7, Ac-DEVD-pNA absorbance 405 nm; D23A/D198A/D206A triple mutant, cannot self-cleave; scale: DMSO 0, 5 µM enzyme 100 | activation, % at 8.5 µM | actives 0.093% (n = 330,000);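 active means percent activation above the screen-wide mean plus 3 SD, cut at about 25% in these data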
Target sequence (P55210 whole entry D23A/D198A/D206A): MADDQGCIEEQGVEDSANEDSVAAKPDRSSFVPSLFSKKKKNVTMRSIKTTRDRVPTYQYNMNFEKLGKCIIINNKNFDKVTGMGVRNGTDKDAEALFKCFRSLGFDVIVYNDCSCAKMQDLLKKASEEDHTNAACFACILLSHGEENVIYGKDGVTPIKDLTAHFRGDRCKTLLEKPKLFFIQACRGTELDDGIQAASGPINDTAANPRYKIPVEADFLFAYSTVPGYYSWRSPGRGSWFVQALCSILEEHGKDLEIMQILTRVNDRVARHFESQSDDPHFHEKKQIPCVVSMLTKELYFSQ
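Assay system: Uncleavable procaspase-7 mutant enzyme / Input: 2 µM procaspase-7 mutant as dispensed / Dosing: single nominal 8.5 µM compound dose, 0.8% DMSO final / Timing: 1 h enzyme–compound preincubation and 2 h substrate reaction, both 25 °C / Detection: p-Nitroaniline absorbance at 405 nm, read at 0 and 120 min / Replication: singlicate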
NR3A LBD binder: binders of NR3A ligand-binding domain, primary screen, biophysical, differential scanning fluorimetry, uHTS; Tm shift relative to glycine control, % at 25 µM; Glutamate receptor ionotropic, NMDA 3A (GRIN3A) ligand-binding domain; actives 2.5% (n = 340,000); AID 1259313, 2017; NR3A LBD differential scanning fluorimetry, Tm shift; 0% = protein alone, 100% = glycine-bound protein;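 active means melting temperature shift of at least 10% of the positive control shift, at one fixed dose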
MPTP counter: fluorescence retest of MPTP screen hits in isolated mitochondria, single concentration; shares compounds with MPTP inh; membrane potential, Rhodamine 123 fluorescence; inhibition, % at 10 µM; actives 78% (n = 5,000); in the data active means inhibition above about 22%;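 further: 0% = DMSO vehicle and 100% = positive control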
MPTP swell DR: mitochondrial permeability transition pore inhibitors, dose response, biochemical, absorbance, uHTS hits; actives 58% (n = 780); isolated mitochondria swelling; shares compounds with MPTP inh; IC50, µM; in the data active means IC50 below about 20 µM
MPTP cs DR: fluorescent counter-screen in isolated mitochondria, dose response, counter-screen for MPTP inhibitor project, biochemical, fluorescence, uHTS hits | AID 651564, 2012 | isolated mitochondria counterscreen, fluorescence read-out | shares compounds with MPTP inh | actives 49% (n = 780) | IC50, µM; in the data active means IC50 below about 80 µM
* hit, by the source's call; i = inactive; / = no result given.

SMILES	MPTP inh	aDG glyco act	proCasp3 act	proCasp7 act	NR3A LBD binder	MPTP counter	others
CCc1nc(NCCN)c(C#N)c2c1CSC(C)(C)C2	80.4*	-0.1	-12.4	-7.9	-0.4	-9.7	MPTP swell DR=16.9*;MPTP cs DR=>80
CN1CCN(C2CN(Cc3cn(Cc4ccc(C(F)(F)F)cc4)nn3)S(=O)(=O)C2)CC1 (configuration not stated)	-1.2	0.0	/	/	/	/
COc1ccc(NC(=O)Nc2cccc([N+](=O)[O-])c2)cc1Cl	94.2*	1.1	11.1	0.6	31.8*	80.2*
O=C(NC(=S)Nc1nc2c(s1)CSc1ccccc1-2)c1ccccc1	94.8*	0.0	0.8	-10.0	5.0	90.8*
CCCN1CCN(C(=O)c2cc(COc3ccc4ncccc4c3)on2)CC1	86.1*	0.7	-1.1	2.7	-0.5	55.6*
Cc1cn([C@H]2C[C@H](O)[C@@H](/C=C/C(=O)NCCC(c3ccccc3)c3ccccc3)O2)c(=O)[nH]c1=O	-0.4	0.1	/	/	/	/
COc1ccc(Cl)cc1NC(=S)NCCC(c1ccccc1)c1ccccc1	66.9*	1.4	1.4	1.1	18.1*	91.3*
COc1ccc(NS(=O)(=O)c2ccc(-c3cnc(C4CC4)o3)cc2)cc1OC	91.5*	2.0	5.0	-6.0	0.2	92.5*
CC(C)C[C@H]1CN(CCCC[C@H]2CNC(=O)C(=O)N2Cc2ccccc2)C(=O)C(=O)N1CC1CCCCC1	-2.2	0.0	/	/	/	/
Cc1ccc(-c2cc(-c3ccc(C)cc3O)[nH]n2)cc1	3.3	0.1	9.6	2.7	3.2	/
CCOc1ccccc1NC(=O)c1ccc(OCC(=O)N2CCOCC2)c(OC)c1	0.0	0.3	7.9	13.1	-1.1	/
COc1ccc(NS(=O)(=O)c2ccc(N3CCCC3)c(N)c2)cc1	78.2*	1.9	-5.5	-2.0	1.0	83.8*
Cc1ccc(NC(=O)C2CCN(S(=O)(=O)c3ccc(N4CCCC4=O)cc3)CC2)cc1Cl	101.6*	4.5	2.4	-3.5	1.9	108.0*
O=C(Cn1nnc2ccccc2c1=O)NCCc1ccc(Cl)cc1Cl	2.5	0.1	-2.8	4.1	-3.9	/
O=S(=O)(c1ccc(NC(=S)N2CCCCC2CO)cc1)N1CCOCC1 (configuration not stated)	-1.6	-0.1	/	/	/	/
CCN(C(=O)CSc1n[nH]c(N)n1)c1cccc2ccccc12	-1.3	-0.1	8.0	0.5	2.3	/
NC(N)=NCCCS(=O)(=O)Nc1ccc(Nc2c3ccccc3nc3cc([N+](=O)[O-])ccc23)cc1	1.2	0.4	/	/	4.2	/
CCOc1cc(CNCCSc2nnnn2C)cc(Br)c1OCc1ccc(F)cc1	92.6*	2.1	4.8	3.1	-5.7	7.4	MPTP swell DR=i;MPTP cs DR=22.8*
CSc1ccc(CN2C(=O)C(F)(F)Oc3c(C(C)=O)cccc32)cc1	73.5*	1.2	/	/	/	75.5*
CCC1CCc2sc(C(=O)NC3CCN(Cc4ccccc4)CC3)cc2C1 (configuration not stated)	76.5*	1.7	-2.9	7.9	1.8	-5.0	MPTP swell DR=11.1*;MPTP cs DR=26.8*
Cn1cccc1-c1nc2ccc(NC(=O)c3ccco3)cc2[nH]1	1.9	-0.2	2.6	3.5	-4.0	/
N#C/C(=N\Nc1cccc([N+](=O)[O-])c1)C(=O)c1ccc(Br)cc1	92.6*	-0.3	-4.9	-8.3	28.5*	40.6*
Nc1nc(SCC(=O)N2CCCCC2)[nH]c(=O)c1NC(=O)c1ccccc1F	-0.3	0.0	2.2	3.0	1.6	/
O=C1c2ccccc2C(c2nc3ccccc3[nH]2)N1c1ccccn1 (configuration not stated)	-0.9	0.2	/	/	/	/
Cc1cccc(OCC(=O)Nc2ccc(C(=O)Nc3ccccc3C(=O)O)cc2)c1	0.0	-0.1	/	/	/	/
SMILES	MPTP inh	aDG glyco act	proCasp3 act	proCasp7 act	NR3A LBD binder	MPTP counter	others
COc1ccc(CNC2CCCc3ccccc32)cc1OC (configuration not stated)	61.1*	0.3	-9.0	-2.5	-3.8	-0.4	MPTP swell DR=i;MPTP cs DR=69.5*
CN1CCCC(CC2c3ccccc3Sc3ccccc32)C1 (configuration not stated)	99.9*	1.2	-5.4	-11.2	-1.3	-18.8	MPTP swell DR=9.44*;MPTP cs DR=>80
O=C(Nc1ccccc1N1CCOCC1)c1ccccc1NS(=O)(=O)c1ccc(F)c(F)c1	62.1*	0.6	-5.9	-4.5	-8.4	97.9*
CCCCCCCC1CC(CSC(=N)N)OC1=O (configuration not stated)	97.3*	0.6	2.7	12.3	-0.6	-4.8	MPTP swell DR=6.29*;MPTP cs DR=51.5*
CCOC(=O)C1(Cc2cccc(OC)c2)CCN(Cc2ccc(C)s2)CC1	97.1*	0.4	2.6	1.7	-1.1	85.0*
CCC(C)[C@@H](NC(=O)OC(C)(C)C)c1nnc(S(=O)(=O)Cc2cccc(C)c2)o1 (some centres not stated)	90.7*	-0.1	/	/	12.2*	-3.8
CCOC(=O)C1(CCOc2ccccc2)CCN(Cc2ccc(OC)cc2)CC1	86.9*	0.3	-2.5	7.0	0.1	35.8*
O=C(CSc1nc2ccccc2s1)Nc1ccc(N2CCOCC2)c(Cl)c1	90.0*	0.3	0.7	-5.9	5.7	83.5*
COc1cc(OC)nc(C(NC(=O)C2CCN(Cc3c[nH]c4ccccc34)CC2)c2ccc(Cl)cc2)n1 (configuration not stated)	1.8	-0.2	/	/	/	/
CN(C)S(=O)(=O)c1cc(NC(=O)CSc2ncc(C(F)(F)F)cc2Cl)ccc1Cl	74.5*	0.5	1.0	-5.0	5.1	86.1*
CC(=O)Oc1ccc(C2=Cc3ccc(OC(C)=O)cc3OC2C)cc1 (configuration not stated)	0.4	-0.1	/	/	-3.2	/
COc1ccccc1CC(=O)c1ccc(OCc2ccccc2)cc1	3.0	-0.1	5.8	0.5	1.3	/
